Results from different studies.
Lines come from different studies, so protocols differ.
Target: BDNF/NT-3 growth factors receptor (NTRK2, Homo sapiens, UniProt Q16620)

SMILES	effect on	action	technique	concentration	endpoint	result
O=C(Nc1ccc(I)cc1)Nc1cccc(C(=O)Nc2ccc3[nH]ncc3c2)c1	enzyme activity	inhibitor	FRET	1 µM	inhibition	15.9%
Cc1cc(NC(=O)c2cccc3cc(-c4cccc5[nH]nc(N)c45)ccc23)ccc1F	enzyme activity	inhibitor		0.1 µM	activity vs control	107%
CCN(CC)c1ccc(C2=NNC(=O)CC2C)cc1[N+](=O)[O-] (stereo not shown)	enzyme activity	inhibitor		10 µM	remaining activity	87%
O=C(Nc1cccc(F)c1)Nc1cccc(C(=O)Nc2ccc3[nH]ncc3c2)c1	enzyme activity	inhibitor	FRET	1 µM	inhibition	19.3%
Cc1ccc(NC(=O)c2ccc(CN3CCN(C)CC3)cc2)cc1Nc1nc(-c2cccnc2)cs1	cell-free assay			0.5 µM	remaining signal	101%
O=C(Nc1ccc2[nH]ncc2c1)c1cccc(NC(=O)c2cc(C(F)(F)F)ccc2F)c1	enzyme activity	inhibitor	FRET	1 µM	inhibition	13.5%
CC(C)(C)c1nc(-c2cccc(NS(=O)(=O)c3c(F)cccc3F)c2F)c(-c2ccnc(N)n2)s1	enzyme activity	inhibitor	radiometric	1 µM	remaining activity	100%
CNC(=O)Nc1ccc2c(c1)[C@@]1(CC2)OC(=O)N(CC(=O)N(Cc2ccc(F)cc2)[C@@H](C)C(F)(F)F)C1=O	cell-free assay		competition with immobilised ligand	1 µM	remaining binding	89%
CCN(CC)CCNC(=O)c1c(C)[nH]c(/C=C2\C(=O)Nc3ccc(F)cc32)c1C	cell-free assay			0.3 µM	inhibition	70%
CC1=C(C#N)[C@@H](c2ccc3[nH]nc(C)c3c2)C(C#N)=C(c2ccc(Cl)cc2)N1	cell-free assay		competition with immobilised ligand	1 µM	remaining binding	85.2%
O=C(Nc1ccc2[nH]ncc2c1)c1cccc(NC(=S)Nc2ccc(F)cc2F)c1	enzyme activity	inhibitor	FRET	1 µM	inhibition	9.64%
Cc1sc(C(=O)NC2COC2)cc1-n1cc(NC(=O)Nc2c(F)cccc2Cl)cn1	enzyme activity	inhibitor		10 µM	remaining activity	92.4%
O=C(Nc1cccc(C(=O)Nc2ccc3[nH]ncc3c2)c1)Nc1ccccc1Cl	enzyme activity	inhibitor	FRET	1 µM	inhibition	20.6%
Cc1ccc(Nc2nccc(N(C)c3ccc4c(C)n(C)nc4c3)n2)cc1S(N)(=O)=O	cell-free assay			0.5 µM	remaining signal	91.5%
CN1CCN(CC(=O)Nc2cccc(C(=O)Nc3ccc4[nH]ncc4c3)c2)CC1	enzyme activity	inhibitor	FRET	1 µM	inhibition	13.3%
Cc1nccc(COC(=O)N2C[C@@H]3[C@@H](CNC(=O)c4ccc5[nH]nnc5c4)[C@@H]3C2)n1	cell-free assay		competition with immobilised ligand	1 µM	remaining binding	100%
O=C1NC(=O)c2cc(Nc3ccc(F)cc3)c(Nc3ccc(F)cc3)cc21	cell-free assay			0.5 µM	remaining signal	91.9%
Cc1ccc(C(=O)NCc2ccsc2)cc1C#Cc1cn(C(C)C)c2ncnc(N)c12	enzyme activity	inhibitor		1 µM	activity vs control	58%
CCCOc1ccc([C@@H]2[C@@H](C(=O)O)[C@H](c3ccc4c(c3)OCO4)CN2CC(=O)Nc2c(CC)cccc2CC)cc1	cell-free assay		competition with immobilised ligand	1 µM	remaining binding	100%
O=C1Nc2ccc(Cl)cc2C1=Cc1cc(Cl)c(O)c(Cl)c1	cell-free assay			0.5 µM	remaining signal	61.1%
O=C1CCc2cc(Nc3cc(OC4CCOCC4)c([N+](=O)[O-])cc3Cl)ccc2N1	cell-free assay		competition with immobilised ligand	1 µM	remaining binding	100%
Cc1ccc(NC(=O)c2ccc(C)c(C(F)(F)F)c2)cc1C#Cc1nn(C2CCC(O)CC2)c2ncnc(N)c12 (stereo not shown)	cell-free assay			10 µM	remaining signal	4%
CS(=O)(=O)NCC[C@H](NC(=O)c1cncc2c1cnn2-c1ccc(F)cc1)c1ccnc(S(C)(=O)=O)c1	cell-free assay		competition with immobilised ligand	1 µM	remaining binding	100%
CNC(=O)c1cc(Oc2ccc(NC(=O)Nc3ccc(Cl)c(C(F)(F)F)c3)cc2)ccn1	cell-free assay			10 µM	inhibition	99%
Cc1cc(C)c(-n2ccn3nc(-c4cccnc4)cc23)cc1NC(=O)c1cc(C#N)cc(S(F)(F)(F)(F)F)c1	cell-free assay		competition with immobilised ligand	0.1 µM	remaining binding	54.8%
O=C(Nc1ccc2[nH]ncc2c1)c1cccc(NC(=S)Nc2cc(C(F)(F)F)cc(C(F)(F)F)c2)c1	enzyme activity	inhibitor	FRET	1 µM	inhibition	11.2%
O=C(Nc1ccc(Oc2ccc(F)cc2)cc1)N1CCc2ncccc2[C@H]1c1ccc(F)cc1	cell-free assay		competition with immobilised ligand	1 µM	remaining binding	84%
O=C(Nc1ccc(C(F)(F)F)cc1)Nc1cccc(C(=O)Nc2ccc3[nH]ncc3c2)c1	enzyme activity	inhibitor	FRET	1 µM	inhibition	14%
